Measurements taken from PMC8240349 (Journal of Traditional and Complementary Medicine, 2021).
Like-named read-outs stand apart in the source and are kept apart here. Marks after values point to notes of the source that are not given here.

How the values were obtained:
[1] = format: in vivo, human; details: for AUC0-t / AUC0-∞ / CL/F / MRT / Vz/F / t1/2z / tmax / λ / Cmax: median (range)
Outline: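 Healthy Thai adults took oral 1,000 mg AL extract capsules with 200 ml water, either once (group 1) or daily for 21 days (group 2), with 20 active recipients per group. Plasma atractylodin was measured by reversed-phase C18 HPLC (UV 340 nm, acetonitrile:water 70:30, 25 °C; LOQ 2.5 ng/ml). Cmax was read from observed data. t1/2z came from log-linear regression of at least the last three points. MRT was AUMC0-∞/AUC0-∞.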

[2] = format: in vivo, human; details: for AUC0-∞ / CL/F / Cmax / K01 / Vz/F / k10 / t1/2a / t1/2z / tlag / tmax / K10: median (range)
[3] = rats, cited from earlier work
CCA = details: bioassay-guided activity; cited from earlier work
[4] = cited from earlier work
[5] = group 1, single 1,000 mg AL, all
[6] = group 1, single 1,000 mg AL, female
[7] = group 1, single 1,000 mg AL, male
[8] = group 2, daily 1,000 mg AL, day 1, all
[9] = group 2, daily 1,000 mg AL, day 1, female
[10] = group 2, daily 1,000 mg AL, day 1, male
[11] = group 2, daily 1,000 mg AL, day 21, all
[12] = group 2, daily 1,000 mg AL, day 21, female
[13] = group 2, daily 1,000 mg AL, day 21, male
[14] = intravenous 2 mg/kg body weight atractylodin
[15] = oral 30 g/kg body weight A. rhizoma
[16] = oral 40 g/kg body weight crude A. rhizoma
[17] = oral 40 g/kg body weight processed A. rhizoma

## C/C=C/C#CC#C/C=C/c1ccco1 [atractylodin]
[1]; all participants, both groups
  plasma atractylodin after 6 h: undetectable
[1]; both groups, model-independent analysis
  observed Cmax, range: 7.1 to 152.7 ng/mL
[1]; [5]
  AUC0-t: 118.27 (72.47–169.90) ng.h/ml
  AUC0-∞: 123.70 (75.13–176.96) ng.h/ml
  CL/F: 6.68 (4.46–13.70) l/kg/h
  MRT: 2.42 (1.74–3.11) h
  Vz/F: 11.45 (7.06–20.17) l/kg
  t1/2z: 1.13 (0.78–1.48) h
  tmax: 1 (0.75–1.5) h
  λ: 0.62 (0.47–0.89) /h
[1]; [6]
  AUC0-t: 122.67 (72.47–192.85) ng.h/ml
  AUC0-∞: 128.13 (75.13–199.88) ng.h/ml
  CL/F: 6.87 (4.48–13.70) l/kg/h
  Cmax: 58.65 (42.50–96.80) ng/ml
  MRT: 2.21 (1.70–3.74) h
  Vz/F: 12.11 (6.62–20.17) l/kg
  t1/2z: 1.18 (0.72–2.19) h
  tmax: 1.0 (0.75–1.0) h
  λ: 0.71 (0.37–0.92) /h
[1]; [7]
  AUC0-t: 142.14 (83.48–199.75) ng.h/ml
  AUC0-∞: 146.88 (86.09–226.53) ng.h/ml
  CL/F: 6.29 (2.80–8.92) l/kg/h
  Cmax: 59.20 (41.80.50–99.30) ng/ml
  MRT: 2.42 (1.71–2.94) h
  Vz/F: 11.49 (8.35–56.42) ^a l/kg
  t1/2z: 1.23 (0.13–2.77) h
  tmax: 1.0 (0.75–2.0) h
  λ: 0.85 (0.29–1.10) /h
[1]; group 1, single 1,000 mg AL, 10 participants
  participants with atractylodin detected at 0.25 h: 50%
[1]; [8]
  AUC0-t: 93.06 (12.13–276.28) ng.h/ml
  AUC0-∞: 112.2 (20.11–306.76) ng.h/ml
  CL/F: 7.33 (2.87–33.43) l/kg/h
  Cmax: 47.10 (7.10–129.90) ng/ml
  MRT: 2.60 (1.58–5.17) h
  Vz/F: 12.75 (4.44–61.56) l/kg
  t1/2z: 1.16 (0.63–3.75) h
  tmax: 1.0 (0.5–2.0) h
  λ: 0.60 (0.19–1.11) /h
[1]; [9]
  AUC0-t: 99.67 (42.88–276.28) ng.h/ml
  AUC0-∞: 139.56 (70.21–248.22) ng.h/ml
  CL/F: 6.43 (2.87–15.00) l/kg/h
  Cmax: 54.35 (16.10–129.90) ng/ml
  MRT: 2.66 (1.70–3.99) h
  Vz/F: 11.97 (4.44–37.88) l/kg
  t1/2z: 1.36 (0.85–1.75) h
  λ: 0.52 (0.40–0.82) /h
[1]; [10]
  AUC0-t: 82.88 (12.13–181.08) ng.h/ml
  AUC0-∞: 92.40 (20.11–210.23) ng.h/ml
  CL/F: 8.38 (3.77–33.43) l/kg/h
  Cmax: 41.90 (7.10–67.20) ng/ml
  MRT: 2.47 (1.58–5.17) h
  Vz/F: 13.96 (6.73–61.56) l/kg
  t1/2z: 1.09 (0.63–3.75) h
  tmax: 1.0 (1.0–2.0) h
  λ: 0.64 (0.19–1.11) /h
[1]; group 2, daily 1,000 mg AL, day 1, 17 participants
  participants with atractylodin detected at 0.5 h: 85%
[1]; [11]
  AUC0-t: 106.67 (40.42–259.81) ng.h/ml
  AUC0-∞: 117.75 (48.73-269-21) ng.h/ml
  CL/F: 6.80 (2.95–14.82) l/kg/h
  Cmax: 46.95 (20.10–152.70) ng/ml
  MRT: 2.64 (1.58–4.54) h
  Vz/F: 12.85 (3.58–31.55) l/kg
  t1/2z: 1.14 (0.80–2.17) h
  tmax: 1.0 (0.5–2.0) h
  λ: 0.61 (0.32–0.87) /h
[1]; [12]
  AUC0-t: 118.05 (42.97–212.09) ng.h/ml
  AUC0-∞: 145.54 (67.49–232.33) ng.h/ml
  CL/F: 5.93 (3.79–11.38) l/kg/h
  Cmax: 52.55 (20.10–152.70) ng/ml
  MRT: 2.61 (1.58–4.54) h
  Vz/F: 12.12 (5.11–31.55) l/kg
  t1/2z: 1.28 (0.80–2.17) h
  tmax: 1.0 (0.5–2.0) h
  λ: 0.54 (0.32–0.87) /h
[1]; [13]
  AUC0-t: 75.38 (40.42–259.81) ng.h/ml
  AUC0-∞: 91.67 (48.73-269-21) ng.h/ml
  CL/F: 7.90 (2.95–14.82) l/kg/h
  Cmax: 44.0 (22.0–107.0) ng/ml
  MRT: 2.64 (1.95–3.08) h
  Vz/F: 13.79 (3.58–22.13) l/kg
  t1/2z: 1.08 (0.84–1.65) h
  tmax: 1.0 (1.0–2.0) h
  λ: 0.64 (0.42–0.82) /h
[1]; group 2, daily 1,000 mg AL, day 21, 19 participants
  participants with atractylodin detected at 0.5 h: 95%
[1]; group 2, daily 1,000 mg AL, range
  plasma atractylodin level at 4 h: 2.5 to 18.2 ng/mL
[1]; human plasma, multiple oral dosing for 21 days
  accumulation after multiple oral dosing: no accumulation
[1]; most participants
  time by which atractylodin was cleared in plasma: ≤ 4 h
[2]; [5]
  AUC0-∞: 105.07 (65.93–168.90) ng.h/ml
  CL/F: 7.28 (4.78–15.62) l/kg/h
  Cmax: 29.1 (17.1–42.51) ng/ml
  K01: 0.68 (0.43–1.00) /h
  Vz/F: 10.18 (6.85–19.53) L/kg
  k10: 0.71 (0.44–1.71) /h
  t1/2a: 0.97 (0.41–1.58) h
  t1/2z: 0.88 (0.37–1.74) h
  tlag: 0.13 (0.0–0.5) h
  tmax: 1.41 (0.94–2.3) h
[2]; [6]
  AUC0-∞: 108.19 (65.93–186.59) ng.h/ml
  CL/F: 8.06 (4.80–15.62) l/kg/h
  Cmax: 31.04 (19.29–49.21) ng/ml
  K01: 0.75 (0.59–1.48) /h
  K10: 0.76 (0.59–1.16) /h
  Vz/F: 11.81 (5.65–19.53) l/kg
  t1/2a: 0.92 (0.47–1.19) h
  t1/2z: 0.92 (0.47–1.19) h
  tlag: 0.0 (0.0–0.25) h
  tmax: 1.33 (0.89–1.70) h
[2]; [7]
  AUC0-∞: 118.85 (74.25–189.98) ng.h/ml
  CL/F: 6.35 (3.34–10.33) l/kg/h
  Cmax: 31.05 (17.86–51.36) ng/ml
  K01: 0.68 (0.44–0.95) /h
  K10: 0.67 (0.43–0.96) /h
  Vz/F: 8.41 (5.14–18.70) l/kg
  t1/2a: 1.02 (0.73–1.58) h
  t1/2z: 1.02 (0.73–1.57) h
  tlag: 0.25 (0–0.5) h
  tmax: 1.48 (1.05–2.29) h
[2]; [8]
  AUC0-∞: 103.7 (16.5–315.4) ng.h/ml
  CL/F: 8.11 (2.73–40.75) l/kg/h
  Cmax: 32.11 (4.9–117.8) ng/ml
  K01: 0.83 (0.43–22.67) /h
  Vz/F: 12.74 (2.687–47.03) L/kg
  k10: 0.71 (0.43–1.25) /h
  t1/2a: 0.84 (0.03–1.63) h
  t1/2z: 0.84 (0.03–1.63) h
  tlag: 0 (0–0.5) h
  tmax: 1.18 (0.17–2.34) h
[2]; [9]
  AUC0-∞: 130.62 (52.04–315.40) ng.h/ml
  CL/F: 6.50 (2.73–14.76) l/kg/h
  Cmax: 42.26 (8.41–117.80) ng/ml
  K01: 0.96 (0.43–22.67) /h
  K10: 0.63 (0.43–1.19) /h
  Vz/F: 10.09 (2.68–33.56) l/kg
  t1/2a: 0.73 (0.03–1.63) h
  t1/2z: 0.73 (0.03–1.63) h
  tmax: 1.11 (0.17–2.34) h
[2]; [10]
  AUC0-∞: 91.88 (16.5–109.93) ^b ng.h/ml
  CL/F: 8.75 (5.8–40.75) l/kg/h
  Cmax: 23.77 (4.97–49.75) ^a ng/ml
  K01: 0.78 (0.57–1.89) /h
  K10: 0.72 (0.24–1.25) /h
  Vz/F: 15.52 (6.43–47.03) l/kg
  t1/2a: 0.89 (0.37–1.21) h
  t1/2z: 0.89 (0.37–1.21) h
  tlag: 0.0 (0.0–0.5) h
  tmax: 1.25 (0.81–1.73) h
[2]; [11]
  AUC0-∞: 123.18 (49.22–419.61) ng.h/ml
  CL/F: 7.10 (1.83–14.67) l/kg/h
  Cmax: 31.84 (9.38–97.64) ng/ml
  K01: 0.74 (0.10–1.92) /h
  Vz/F: 9.66 (0.47–26.32) L/kg
  k10: 0.73 (0.11–15.31) /h
  t1/2a: 0.94 (0.36–6.61) h
  t1/2z: 0.94 (0.05–6.49) h
  tlag: 0 (0–0.5) h
  tmax: 1.32 (0.24–9.44) h
[2]; [12]
  AUC0-∞: 144.4 (69.1–420.3) ng.h/ml
  CL/F: 5.91 (1.83–11.11) l/kg/h
  Cmax: 39.49 (11.40–91.24) ng/ml
  K01: 0.72 (0.11–1.92) /h
  K10: 0.74 (0.11–15.31) /h
  Vz/F: 8.18 (0.47–25.06) l/kg
  t1/2a: 0.97 (0.36–6.61) h
  t1/2z: 0.94 (0.05–6.49) h
  tlag: 0 (0–0.5) h
  tmax: 1.36 (0.24–9.45) h
[2]; [13]
  AUC0-∞: 87.18 (49.22–292.77) ^c ng.h/ml
  CL/F: 8.16 (2.70–14.67) ^d l/kg/h
  Cmax: 26.03 (9.39–97.64) ng/ml
  K01: 0.83 (0.52–1.57) /h
  K10: 0.71 (0.42–0.99) /h
  Vz/F: 13.32 (3.05–26.32) l/kg
  t1/2a: 0.84 (0.44–1.34) h
  t1/2z: 0.99 (0.70–1.67) h
  tlag: 0 (0.0–0.0) h
  tmax: 1.24 (1.0–1.94) h
[2]; in vivo
  Cmax by model-dependent analysis compared with model-independent analysis: 60–70%
[3]; [14]
  central volume of distribution (Vc): 31.7 L/kg
  t1/2: 3.3 h
  total clearance (CL): 110 mL/min/kg
[3]; [15]
  mean maximum plasma concentration (Cmax): 1,930 ng/ml
  terminal elimination half-life (t1/2): 8 h
  time to Cmax (tmax): 2.25 h
[3]; [16]
  CL/F: 111 mL/min/kg
  mean Cmax: 625 ng/mL
  mean residence time (MRT): 4.8 h
  t1/2z: 2.38 h
  time of Cmax: 2.2 h
[3]; [17]
  CL/F: 42.7 mL/min/kg
  MRT: 7.06 h
  mean Cmax: 2,299 ng/ml
  t1/2z: 5.13 h
  tmax: 0.33 h
CCA
  IC50, anti-CCA activity: 20 to 25 µg/mL
[4]
  water solubility: low water solubility

## C=C1CCC[C@]2(C)CC[C@@H](C(C)(C)O)C[C@@H]12 [β-eudesmol]
CCA
  IC50, anti-CCA activity: 20 to 25 µg/mL
